In brackets after ≈: the same amount, converted by molar mass. Activity calls are given as the source filed them. The calls are words filed in the database; no cut-off is given here.
Tests used:
Mus musculus [1] = experiment: Toxicity in Venezuelan equine encephalitis virus TC83 infected C3H/HeN mouse assessed as body weight loss at 40 mg/kg/day, ip BID for 4 days; type: organism-based; design: route intraperitoneal; conditions: in vivo, 96 h
Mus musculus [2] = experiment: Toxicity in Venezuelan equine encephalitis virus TC83 infected C3H/HeN mouse assessed as induction of lethargy at 40 mg/kg/day, ip BID for 4 days; type: organism-based; design: route intraperitoneal; conditions: in vivo, 96 h
Mus musculus [3] = experiment: Toxicity in Venezuelan equine encephalitis virus TC83 infected C3H/HeN mouse assessed as induction of lethargy at 5 mg/kg/day, ip BID for 4 days; type: organism-based; design: route intraperitoneal; conditions: in vivo, 96 h
[4] = target: Alpha-1B adrenergic receptor (Rattus norvegicus) (UniProt P15823); experiment: Displacement of [3H]prazosin from rat adrenergic alpha1B receptor at 10 uM
[5] = target: Beta-1 adrenergic receptor (Homo sapiens) (UniProt P08588); experiment: Displacement of [125I]cyanopindolol from human adrenergic beta1 receptor at 10 uM
[6] = target: B1 bradykinin receptor (Homo sapiens) (UniProt P46663); experiment: Displacement of [3H](Des-Arg10)-Kallidin from human bradykinin B1 receptor at 10 uM
[7] = target: Cannabinoid receptor 1 (Homo sapiens) (UniProt P21554); experiment: Displacement of [3H]SR141716A from human CB1 receptor at 10 uM
[8] = target: GABA-A receptor; anion channel (Homo sapiens) (UniProt P14867+P47870+P18507+P28472+P48169+Q99928+Q9UN88+P34903+O00591+O14764+Q8N1C3+P18505+P78334+P47869+P31644+Q16445); experiment: Displacement of ABC from rat GABAA receptor central flunitrazepam site at 10 uM; type: protein-complex assay; conditions: target entry is the homologue from another species
[9] = target: Histamine H2 receptor (Homo sapiens) (UniProt P25021); experiment: Displacement of [125I]aminopotentidine from human histamine H2 receptor at 10 uM
Rattus norvegicus [10] = species: Rattus norvegicus; experiment: Displacement of [3H]idazoxan from rat Imidazole receptor 2 at 10 uM
[11] = target: Muscarinic acetylcholine receptor M1 (Homo sapiens) (UniProt P11229); experiment: Displacement of [3H]N-Methylscopolamine from human muscarinic M1 receptor at 10 uM
[12] = target: Muscarinic acetylcholine receptor M3 (Homo sapiens) (UniProt P20309); experiment: Displacement of [3H]N-Methylscopolamine from human muscarinic M3 receptor at 10 uM
[13] = target: Neuropeptide Y receptor type 1 (Homo sapiens) (UniProt P25929); experiment: Displacement of [125I]Peptide YY from human neuropeptide Y Y1 receptor at 10 uM
[14] = target: Neuronal acetylcholine receptor (Rattus norvegicus) (UniProt P04757+P09483+P12389+P12390+P12392+P43144+Q9JLB5+P12391+P43143+P20420+Q05941); experiment: Displacement of [125I]epibatidine from human nAchR at 10 uM; type: protein-complex assay
[15] = target: Acetylcholine receptor subunit alpha (Homo sapiens) (UniProt P02708); experiment: Displacement of [125I]alpha-Bungarotoxin from human nAchR alpha1 bungarotoxin binding site at 10 uM
[16] = target: Delta-type opioid receptor (Homo sapiens) (UniProt P41143); experiment: Displacement of [3H]naltrindole from human delta1 opiate receptor at 10 uM
[17] = target: Kappa-type opioid receptor (Homo sapiens) (UniProt P41145); experiment: Displacement of [3H]diprenorphine from human kappa opiate receptor at 10 uM
Cricetinae = experiment: Displacement of [3H]glyburide from hamster KATP channel at 10 uM
hERG (KCNH2) = hERG (KCNH2) (Homo sapiens, UniProt Q12809); experiment: Displacement of [3H]astemizole from human ERG channel at 10 uM; conditions: probe [3H]astemizole
Oryctolagus cuniculus = species: Oryctolagus cuniculus; experiment: Displacement of [3H]alpha,beta-methylene-ATP from rabbit P2X channel at 10 uM
Rattus norvegicus [18] = species: Rattus norvegicus; experiment: Displacement of [35S]ATP-alphaS from rat P2Y channel at 10 uM
Rattus norvegicus [19] = species: Rattus norvegicus; experiment: Displacement of [3H]rolipram from rat Rolipram binding site at 10 uM
[20] = target: Sigma non-opioid intracellular receptor 1 (Homo sapiens) (UniProt Q99720); experiment: Displacement of [3H]haloperidol from human sigma1 receptor at 10 uM
Rattus norvegicus [21] = species: Rattus norvegicus; experiment: Displacement of [3H]GABA from rat GABA transporter at 10 uM
[22] = target: Sodium-dependent serotonin transporter (Homo sapiens) (UniProt P31645); experiment: Displacement of [3H]paroxetine from human SERT at 10 uM
[23] = system: Venezuelan equine encephalitis virus; experiment: Antiviral activity against Venezuelan equine encephalitis virus TC83 infected in Vero 76 cells assessed as reduction in virus-induced cytopathic effect after 2 days by Celltiter-Glo reagent based assay; type: functional, organism-based; conditions: TC83, Vero 76, 48 h
[24] = system: Venezuelan equine encephalitis virus; experiment: Antiviral activity against Venezuelan equine encephalitis virus V3526 infected in Vero 76 cells assessed as reduction in virus-induced cytopathic effect after 2 days by Celltiter-Glo reagent based assay; type: functional, organism-based; conditions: V3526, Vero 76, 48 h
[25] = system: Venezuelan equine encephalitis virus; experiment: Antiviral activity against Venezuelan equine encephalitis virus TrD infected in Vero 76 cells assessed as reduction in virus-induced cytopathic effect after 2 days by Celltiter-Glo reagent based assay; type: functional, organism-based; conditions: Vero 76, 48 h
[26] = system: Venezuelan equine encephalitis virus; experiment: Antiviral activity against Venezuelan equine encephalitis virus TrD infected in Vero 76 cells assessed as reduction in viral titer at 1 uM by crystal violet staining based microplaque assay relative to untreated control; type: functional
[27] = system: Venezuelan equine encephalitis virus; experiment: Antiviral activity against Venezuelan equine encephalitis virus TrD infected in Vero 76 cells assessed as reduction in viral titer at 0.5 uM by crystal violet staining based microplaque assay relative to untreated control; type: functional, organism-based
[28] = system: Venezuelan equine encephalitis virus; experiment: Antiviral activity against Venezuelan equine encephalitis virus TC83 infected in Vero 76 cells assessed as reduction in viral titer by crystal violet staining based microplaque assay relative to untreated control; type: functional, organism-based; conditions: TC83, Vero 76
[29] = Aqueous solubility in PBS buffer; type: physicochemical
How it was run: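 Solubility measured in 1× PBS at pH 7.4.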

[30] = Stability in 1:1 PBS/acetonitrile assessed as parent compound remaining; type: physicochemical; conditions: buffer
How it was run: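 Aqueous stability measured after 48 h incubation, in PBS pH 7.4 or in 1:1 PBS/acetonitrile; reported as % parent remaining.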

Plasma [31] = experiment: Stability in mouse plasma assessed as parent compound remaining after 3 hrs; type: ADME, cell-free
Plasma [32] = experiment: Protein binding in mouse plasma at 1 uM; type: ADME, cell-free
Liver = experiment: Stability in mouse liver microsomes as parent compound remaining; type: ADME
How it was run: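 Mouse hepatic microsomes incubated for 1 h; reported as % parent remaining.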

[33] = Plasma concentration in C57BL/6 mouse at 1 mg/kg, ip administered as single dose measured after 120 mins by LC/MS analysis based RACE assay; type: ADME, organism-based; design: dose 1 mg/kg, route intraperitoneal
How it was run: (§1)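 Single intraperitoneal dose of 1, 5 or 10 mg/kg given to C57BL/6 mice, 3 mice per dose and time point, with a vehicle-control cohort. Plasma was sampled at 20 and 120 min post-dose and drug level measured by LC/MS. Each time point averaged two injections (<20% difference); values are means ± standard deviation in μM.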

[34] = Plasma concentration in C57BL/6 mouse at 10 mg/kg, ip administered as single dose measured after 120 mins by LC/MS analysis based RACE assay; type: ADME, organism-based; design: dose 10 mg/kg, route intraperitoneal; how it was run: as §1

Chain of Alpha-1B adrenergic receptor (Rattus norvegicus) (P15823 whole entry): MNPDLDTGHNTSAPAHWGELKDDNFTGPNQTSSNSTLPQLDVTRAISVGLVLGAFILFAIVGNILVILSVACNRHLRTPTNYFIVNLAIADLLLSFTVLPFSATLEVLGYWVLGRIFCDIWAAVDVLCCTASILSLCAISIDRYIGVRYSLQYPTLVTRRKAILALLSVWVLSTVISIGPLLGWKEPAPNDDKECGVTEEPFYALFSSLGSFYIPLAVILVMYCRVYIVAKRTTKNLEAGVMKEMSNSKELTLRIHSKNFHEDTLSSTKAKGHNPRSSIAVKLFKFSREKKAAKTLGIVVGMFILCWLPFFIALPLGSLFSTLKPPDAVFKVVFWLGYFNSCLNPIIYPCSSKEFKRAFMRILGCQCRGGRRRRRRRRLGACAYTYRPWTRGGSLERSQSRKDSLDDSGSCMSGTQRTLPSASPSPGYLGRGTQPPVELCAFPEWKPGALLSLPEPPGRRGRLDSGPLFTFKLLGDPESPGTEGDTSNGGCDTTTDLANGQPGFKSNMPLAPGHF
Chain of Delta-type opioid receptor (Homo sapiens) (P41143 whole entry): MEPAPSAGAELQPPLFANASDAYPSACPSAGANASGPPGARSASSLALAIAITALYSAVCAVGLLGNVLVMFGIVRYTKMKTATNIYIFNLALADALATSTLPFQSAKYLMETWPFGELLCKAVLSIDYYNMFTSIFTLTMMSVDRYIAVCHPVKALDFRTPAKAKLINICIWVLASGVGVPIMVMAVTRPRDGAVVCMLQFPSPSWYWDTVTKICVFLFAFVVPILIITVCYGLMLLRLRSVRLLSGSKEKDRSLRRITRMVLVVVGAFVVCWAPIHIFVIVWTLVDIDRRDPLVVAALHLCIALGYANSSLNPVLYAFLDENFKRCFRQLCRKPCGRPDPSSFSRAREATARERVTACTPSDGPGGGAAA
Chain of hERG (KCNH2) (Q12809 whole entry): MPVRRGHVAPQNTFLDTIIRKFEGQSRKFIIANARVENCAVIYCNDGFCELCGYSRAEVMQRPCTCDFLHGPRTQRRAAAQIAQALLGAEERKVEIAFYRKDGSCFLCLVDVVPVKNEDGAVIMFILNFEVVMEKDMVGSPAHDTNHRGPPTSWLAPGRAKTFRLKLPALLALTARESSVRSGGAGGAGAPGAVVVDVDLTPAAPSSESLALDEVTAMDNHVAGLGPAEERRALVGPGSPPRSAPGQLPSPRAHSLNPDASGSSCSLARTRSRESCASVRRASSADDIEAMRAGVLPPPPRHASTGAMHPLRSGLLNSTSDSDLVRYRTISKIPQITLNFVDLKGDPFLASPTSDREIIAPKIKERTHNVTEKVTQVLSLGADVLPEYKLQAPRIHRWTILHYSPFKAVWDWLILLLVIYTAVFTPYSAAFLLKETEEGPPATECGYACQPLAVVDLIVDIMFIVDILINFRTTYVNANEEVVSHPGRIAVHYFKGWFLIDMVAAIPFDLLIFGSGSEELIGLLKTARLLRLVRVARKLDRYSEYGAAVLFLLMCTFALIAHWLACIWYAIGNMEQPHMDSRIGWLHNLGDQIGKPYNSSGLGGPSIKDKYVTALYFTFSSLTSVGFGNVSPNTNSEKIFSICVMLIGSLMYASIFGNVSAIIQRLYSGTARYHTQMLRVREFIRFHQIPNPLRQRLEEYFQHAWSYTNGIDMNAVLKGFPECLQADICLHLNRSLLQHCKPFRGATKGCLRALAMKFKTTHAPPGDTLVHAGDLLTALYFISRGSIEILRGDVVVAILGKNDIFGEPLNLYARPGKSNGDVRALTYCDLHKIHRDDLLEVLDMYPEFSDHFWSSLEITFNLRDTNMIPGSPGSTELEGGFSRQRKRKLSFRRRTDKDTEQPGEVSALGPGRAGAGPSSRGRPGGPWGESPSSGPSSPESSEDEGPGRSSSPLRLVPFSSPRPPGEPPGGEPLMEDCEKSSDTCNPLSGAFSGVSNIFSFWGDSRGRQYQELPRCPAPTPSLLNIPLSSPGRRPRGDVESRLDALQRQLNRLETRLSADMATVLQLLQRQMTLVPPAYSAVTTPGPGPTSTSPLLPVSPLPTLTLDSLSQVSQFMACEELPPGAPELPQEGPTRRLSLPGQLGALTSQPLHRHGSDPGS
Chain of Muscarinic acetylcholine receptor M1 (Homo sapiens) (P11229 whole entry): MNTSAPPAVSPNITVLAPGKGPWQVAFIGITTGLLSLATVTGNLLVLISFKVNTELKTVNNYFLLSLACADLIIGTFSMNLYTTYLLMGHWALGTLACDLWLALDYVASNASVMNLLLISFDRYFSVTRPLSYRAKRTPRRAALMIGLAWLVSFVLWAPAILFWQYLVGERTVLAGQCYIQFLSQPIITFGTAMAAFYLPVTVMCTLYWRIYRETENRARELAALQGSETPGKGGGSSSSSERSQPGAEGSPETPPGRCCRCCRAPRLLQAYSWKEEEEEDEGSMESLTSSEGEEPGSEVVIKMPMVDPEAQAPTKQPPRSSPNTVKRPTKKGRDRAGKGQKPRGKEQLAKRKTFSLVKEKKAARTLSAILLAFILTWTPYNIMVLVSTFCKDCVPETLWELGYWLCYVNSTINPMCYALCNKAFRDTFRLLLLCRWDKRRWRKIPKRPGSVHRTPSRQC
Chain of B1 bradykinin receptor (Homo sapiens) (P46663 whole entry): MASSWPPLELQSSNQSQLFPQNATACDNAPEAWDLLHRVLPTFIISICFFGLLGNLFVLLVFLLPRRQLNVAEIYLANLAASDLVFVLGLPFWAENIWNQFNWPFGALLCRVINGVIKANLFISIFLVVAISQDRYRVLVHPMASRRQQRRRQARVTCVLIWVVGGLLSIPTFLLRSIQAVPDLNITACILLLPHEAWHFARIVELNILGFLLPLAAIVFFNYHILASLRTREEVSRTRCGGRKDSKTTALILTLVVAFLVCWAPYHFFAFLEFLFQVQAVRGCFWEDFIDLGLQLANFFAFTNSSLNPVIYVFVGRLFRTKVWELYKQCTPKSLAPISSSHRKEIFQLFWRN
Chain of Sigma non-opioid intracellular receptor 1 (Homo sapiens) (Q99720 whole entry): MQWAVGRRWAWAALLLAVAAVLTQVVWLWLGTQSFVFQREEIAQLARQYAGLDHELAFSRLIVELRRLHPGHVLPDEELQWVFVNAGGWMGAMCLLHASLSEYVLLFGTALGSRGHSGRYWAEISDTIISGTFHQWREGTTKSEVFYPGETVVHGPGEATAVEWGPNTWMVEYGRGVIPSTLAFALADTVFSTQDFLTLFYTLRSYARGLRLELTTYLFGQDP
Chain of Cannabinoid receptor 1 (Homo sapiens) (P21554 whole entry): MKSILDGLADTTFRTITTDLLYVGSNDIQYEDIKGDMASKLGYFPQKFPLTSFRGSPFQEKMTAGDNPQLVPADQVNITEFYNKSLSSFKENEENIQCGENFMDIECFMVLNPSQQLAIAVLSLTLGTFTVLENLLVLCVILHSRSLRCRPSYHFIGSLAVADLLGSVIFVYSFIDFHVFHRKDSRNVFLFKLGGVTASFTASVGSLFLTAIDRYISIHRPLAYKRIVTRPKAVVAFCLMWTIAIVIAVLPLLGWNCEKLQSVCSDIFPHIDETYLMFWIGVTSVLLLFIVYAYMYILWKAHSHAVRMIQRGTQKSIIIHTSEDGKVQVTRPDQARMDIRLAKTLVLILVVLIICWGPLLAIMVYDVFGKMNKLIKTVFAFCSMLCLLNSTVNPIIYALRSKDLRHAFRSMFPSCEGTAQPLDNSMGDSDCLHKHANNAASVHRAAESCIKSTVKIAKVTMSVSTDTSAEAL
Chain of Beta-1 adrenergic receptor (Homo sapiens) (P08588 whole entry, looked up): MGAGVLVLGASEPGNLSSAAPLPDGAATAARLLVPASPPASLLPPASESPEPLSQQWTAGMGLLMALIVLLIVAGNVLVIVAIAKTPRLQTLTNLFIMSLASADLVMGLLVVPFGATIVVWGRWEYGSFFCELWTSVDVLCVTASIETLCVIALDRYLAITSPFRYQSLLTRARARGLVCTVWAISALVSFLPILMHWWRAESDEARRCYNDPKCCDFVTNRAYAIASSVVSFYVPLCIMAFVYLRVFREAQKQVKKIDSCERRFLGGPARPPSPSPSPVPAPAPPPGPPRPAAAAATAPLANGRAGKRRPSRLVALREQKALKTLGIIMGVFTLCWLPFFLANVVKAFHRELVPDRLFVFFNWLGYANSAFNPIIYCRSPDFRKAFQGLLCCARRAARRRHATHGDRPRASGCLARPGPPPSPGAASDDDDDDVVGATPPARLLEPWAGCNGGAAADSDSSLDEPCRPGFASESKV
Chain of Sodium-dependent serotonin transporter (Homo sapiens) (P31645 whole entry, looked up): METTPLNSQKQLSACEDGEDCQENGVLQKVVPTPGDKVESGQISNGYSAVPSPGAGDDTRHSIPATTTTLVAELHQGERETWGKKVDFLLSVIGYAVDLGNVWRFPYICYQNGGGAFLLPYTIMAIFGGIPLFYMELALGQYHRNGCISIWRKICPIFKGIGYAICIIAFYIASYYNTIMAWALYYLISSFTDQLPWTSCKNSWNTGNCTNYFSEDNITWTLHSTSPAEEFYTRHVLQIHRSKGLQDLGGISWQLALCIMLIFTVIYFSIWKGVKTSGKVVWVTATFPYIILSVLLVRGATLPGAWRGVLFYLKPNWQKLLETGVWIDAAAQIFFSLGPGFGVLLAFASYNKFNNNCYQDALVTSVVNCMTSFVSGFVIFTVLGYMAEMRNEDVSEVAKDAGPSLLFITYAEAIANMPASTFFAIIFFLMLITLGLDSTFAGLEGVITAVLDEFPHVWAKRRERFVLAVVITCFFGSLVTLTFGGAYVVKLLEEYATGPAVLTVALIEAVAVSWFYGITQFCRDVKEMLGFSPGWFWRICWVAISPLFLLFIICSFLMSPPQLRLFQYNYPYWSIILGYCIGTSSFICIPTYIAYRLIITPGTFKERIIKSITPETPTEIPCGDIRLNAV

For `CN1CCN(C)/C(=N/c2ccc([N+](=O)[O-])cc2C(=O)Nc2ccccc2)C1`, the Activity (Mus musculus [1]) was “Non-toxic”, the Activity (Mus musculus [2]) was “Non-toxic” and the Activity (Mus musculus [3]) was “Non-toxic”. For the same compound, the inhibition [4] was -1.17%, the inhibition [5] was 3.56% and the inhibition [6] was 9.23%. For the same compound, the inhibition [7] was -2.06%, the inhibition [8] was 15.2% and the inhibition [9] was 20.4%. The inhibition (Rattus norvegicus [10]) was 14.4%, the inhibition [11] was 0.73% and the inhibition [12] was 3%. It also gave an inhibition [13] of 25.9%, an inhibition [14] of 10.8% and an inhibition [15] of 0.62%. For the same compound, the inhibition [16] was -2.18%, the inhibition [17] was 9.71% and the inhibition (Cricetinae) was 4.77%. For the same compound, the inhibition at 10 µM (hERG (KCNH2)) was 30%, the inhibition (Oryctolagus cuniculus) was 14.2% and the inhibition (Rattus norvegicus [18]) was 6.41%. It also gave an inhibition (Rattus norvegicus [19]) of 34.9%, an inhibition [20] of 6.54% and an inhibition (Rattus norvegicus [21]) of 0.42%. The inhibition [22] was -5.97%, the EC50 [23] was 30 nM and the EC50 [24] was 20 nM. For the same compound, the EC50 [25] was 40 nM, the inhibition [26] was “Active” and the inhibition [27] was “Active”. For the same compound, the EC50 [28] was 170 nM, the solubility [29] was 40.4 µg/mL (≈ 110 µM) and the Stability [30] was 95.9%. The Stability (Plasma [31]) was 65.4%, the PPB (Plasma [32]) was 85% and the Stability (Liver) was 42.9%. It also gave a concentration at 2 h [33] of 23 nM and a concentration at 2 h [34] of 490 nM.
